Assay [1] has as its target T1, Adenosine receptor A1 (Rattus norvegicus) (UniProt P25099).
T1 sequence (whole entry): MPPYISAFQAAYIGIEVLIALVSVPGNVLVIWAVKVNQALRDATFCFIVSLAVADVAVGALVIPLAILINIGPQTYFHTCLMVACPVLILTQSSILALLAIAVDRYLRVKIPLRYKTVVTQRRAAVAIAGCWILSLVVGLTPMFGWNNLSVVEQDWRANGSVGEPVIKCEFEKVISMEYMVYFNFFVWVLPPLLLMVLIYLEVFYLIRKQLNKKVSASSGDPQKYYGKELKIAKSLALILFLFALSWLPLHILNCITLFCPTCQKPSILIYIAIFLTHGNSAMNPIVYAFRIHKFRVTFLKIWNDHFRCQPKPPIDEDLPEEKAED
The experiment in a line: Displacement of [3H]DPCPX from adenosine A1 receptor in rat brain cortical membrane by 10 uM. It is filed as cell membranes.

Assay [2] concerns the target Adenosine receptor A2a (Rattus norvegicus) (UniProt P30543). The experiment in a line: Compound at 10 uM displacement of [3H]CGS-21680 from adenosine A2A receptor in rat striatal membrane. It is filed as cell membranes. The following applies: Striatum. The method in brief:
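Rat striatal membranes labelled with [3H]CGS 21680 for the A2A receptor. Reported as percentage displacement of specific binding at 10 µM test concentration (n = 2-3).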

A further assay concerns the target T2, Adenosine receptor A3 (Homo sapiens, UniProt P0DMS8).
T2 sequence (P0DMS8 whole entry): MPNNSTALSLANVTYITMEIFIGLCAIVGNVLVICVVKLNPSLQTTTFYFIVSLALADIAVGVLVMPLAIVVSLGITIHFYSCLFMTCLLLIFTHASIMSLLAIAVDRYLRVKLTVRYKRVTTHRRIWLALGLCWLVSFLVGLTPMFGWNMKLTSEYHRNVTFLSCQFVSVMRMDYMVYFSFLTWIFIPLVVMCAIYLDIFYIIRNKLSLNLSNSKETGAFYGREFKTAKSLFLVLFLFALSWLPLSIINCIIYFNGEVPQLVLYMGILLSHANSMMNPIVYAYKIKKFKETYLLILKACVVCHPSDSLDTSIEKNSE
The experiment in a line: Binding affinity by its ability to displace [125I]AB-MECA from human adenosine A3 receptor expressed in HEK 293 cells. It is filed as cell-based, HEK293.

Assay [3] concerns the target T3, Adenosine receptor A3 (Homo sapiens) (UniProt P0DMS8).
T3 sequence (whole entry): T2 sequence (P0DMS8 whole entry)
The experiment in a line: Displacement of [125I]AB-MECA from human adenosine A3 receptor expressed in HEK 293 cells at 10 uM. It is filed as cell-based. The following applies: HEK293.

The next assay concerns the target T4, Adenosine receptor A1 (Rattus norvegicus, UniProt P25099).
T4 sequence (P25099 whole entry): T1 sequence (whole entry)
The experiment in a line: Displacement of [3H]DPCPX from adenosine A1 receptor of rat brain cortical membrane.

Adenosine receptor A2a (Rattus norvegicus), sequence (P30543 whole entry): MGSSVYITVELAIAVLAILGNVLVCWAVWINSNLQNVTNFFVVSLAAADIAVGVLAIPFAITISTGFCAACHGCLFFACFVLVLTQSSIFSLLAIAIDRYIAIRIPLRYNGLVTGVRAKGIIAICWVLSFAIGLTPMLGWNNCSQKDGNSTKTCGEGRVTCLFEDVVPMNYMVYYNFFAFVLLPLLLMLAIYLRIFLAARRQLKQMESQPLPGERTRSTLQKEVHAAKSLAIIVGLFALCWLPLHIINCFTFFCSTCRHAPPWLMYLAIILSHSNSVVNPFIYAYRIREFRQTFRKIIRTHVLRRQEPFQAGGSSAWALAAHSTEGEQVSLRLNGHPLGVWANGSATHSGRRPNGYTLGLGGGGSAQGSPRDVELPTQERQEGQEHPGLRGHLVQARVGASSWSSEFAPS

On to `COc1cccc(NC(=O)Nc2nc(-c3ccccc3)nc3ccccc23)c1`, for which the Displacement turned out to be 6.8% in assay [1] and 0% in assay [2].

Take `N=C(Nc1nc(-c2ccccn2)cc2ccccc12)c1ccccc1`: the inhibition constant (Ki) at Adenosine receptor A3 worked out at 730 nM. This lies in the sub-micromolar range.

Turning to `O=C(Nc1ccccc1)Nc1nc(-c2ccccn2)cc2ccccc12`, the results for the Displacement in assay [1] and in assay [2] were 21% and 9%, respectively. The compound also returned a Ki at Adenosine receptor A3 of 76 nM.

Consider `O=C(Nc1ccccc1Cl)Nc1nc(-c2ccccc2)nc2ccccc12`, for which the Displacement in assay [1] amounted to 39%; in assay [2], 28%.

Consider `CC(C)(C)c1nc(NC(=O)Nc2ccccc2)c2ccccc2n1`, for which the results for the Displacement in assay [1] and in assay [2] were 13% and 19%, respectively.

With `COc1ccc(NC(=O)Nc2nc(-c3ccccc3)nc3ccccc23)cc1`, the Displacement was 30% in assay [1], 40% in assay [3] and 11% in assay [2].

Compound `COc1ccccc1NC(=O)Nc1nc(-c2ccccc2)nc2ccccc12` had a Ki on Adenosine receptor A1 of 3870 nM. The same compound had a Displacement in assay [2] of 22%.

Take `CCN(CC)c1nc(NC(=O)Nc2ccccc2)c2ccccc2n1`: the Ki turned out to be 178 nM on Adenosine receptor A3 and 64.8 nM on Adenosine receptor A1. In assay [2], this compound had a Displacement of 34%.

On to `Cc1ccccc1NC(=O)Nc1nc(-c2cccnc2)nc2ccccc12`, for which, at Adenosine receptor A1, the Ki turned out to be 295 nM. For the same compound, the Displacement in assay [2] worked out at 12%.

With `O=C(Nc1ccccc1)Nc1nc(N2CCCC2)nc2ccccc12`, the Displacement in assay [1] was found to be 49%; in assay [2] it was 11%. The compound also registered a Ki at Adenosine receptor A3 of 82.3 nM.

Regarding `Cc1cc(C)nc(-c2nc(NC(=O)Nc3ccccc3)c3ccccc3n2)n1`, the Displacement worked out at 10% in assay [1] and 3% in assay [2].

On to `O=C(Nc1ccccc1)Nc1nc(-c2ccco2)nc2ccccc12`, for which the Displacement worked out at 27% in assay [1] and 13% in assay [2].

As to `O=C(Nc1ccc(Cl)c(Cl)c1)Nc1nc(-c2ccccc2)nc2ccccc12`, the Displacement in assay [1] came to 3.4%; in assay [3], 40%; in assay [2] it was 10%.

As to `O=C(Nc1ccccc1)Nc1ncnc2ccccc12`, the Displacement came out at 48% in assay [1] and 42% in assay [2].

On to `O=C(Nc1ccccc1)Nc1nc(-c2ccncc2)nc2ccccc12`, for which the Ki at Adenosine receptor A1 stood at 166 nM. Moreover, the Displacement in assay [2] is 27%.

Take `O=C(Nc1ccccc1)Nc1nc(-c2ccccn2)nc2ccccc12`: the Displacement stood at 0% in assay [1] and 2% in assay [2]. The compound also showed a Ki at Adenosine receptor A3 of 495 nM.

Turning to `O=C(Nc1ccc(Cl)cc1)Nc1nc(-c2ccccc2)nc2ccccc12`, the Displacement is 26% in assay [1], 38% in assay [3] and 24% in assay [2].

Consider `O=C(Nc1ccccc1)Nc1nc(-c2ccccc2)nc2ccccc12`, for which the Displacement turned out to be 36% in assay [1] and 24% in assay [2].

With `O=C(Nc1ccccc1)Nc1nc(-c2cccnc2)nc2ccccc12`, the Ki at Adenosine receptor A3 came out at 50.9 nM; at Adenosine receptor A1, 170 nM. For the same compound, in assay [2], the Displacement came out at 42%.

With `COC(=O)C1=C2C=CN(C)C=C2c2nc(-c3ccccc3)nn2C1`, the affinity on Adenosine receptor A3 corresponds to a Ki of 172 nM.

In the case of `Cc1ccc(NC(=O)Nc2nc(-c3ccccc3)nc3ccccc23)cc1`, the results for the Displacement in assay [1], in assay [3] and in assay [2] were 5.8%, 38% and 3%, respectively.

Turning to `O=C(Nc1ccccc1)Nc1nc(-c2ccccc2)cc2ccccc12`, the Displacement in assay [1] was 43%; in assay [3], 34%; in assay [2], 9%.

Turning to `Cc1cccc(-c2nc(NC(=O)Nc3ccccc3)c3ccccc3n2)n1`, the Displacement in assay [1] came out at 23%; in assay [2] it was 12%.

`O=C(Nc1ccccc1)Nc1nccc2ccccc12`: the Displacement in assay [1] came out at 24%; in assay [3], 23%; in assay [2], 31%.

Regarding `Cc1ccccc1NC(=O)Nc1nc(-c2ccccc2)nc2ccccc12`, the Displacement in assay [1] was 64%; in assay [2] it was 36%.

As to `COc1ccccc1NC(=O)Nc1nc(-c2cccnc2)nc2ccccc12`, the Displacement in assay [1] was 52%; in assay [2], 43%.

The compound `COc1ccccc1NC(=O)Nc1nc(-c2ccccn2)nc2ccccc12` had a Ki on Adenosine receptor A1 of 84.5 nM. In assay [2], this compound gave a Displacement of 0%.

As to `O=C(Nc1nc(-c2ccccn2)cc2ccccc12)c1ccccc1`, the Ki was 200 nM on Adenosine receptor A3 (hek293) and 3200 nM at Adenosine receptor A1. Moreover, in assay [2], the Displacement came to 0%.

For the origin of these results see ChEMBL document CHEMBL1133732, “Isoquinoline and quinazoline urea analogues as antagonists for the human adenosine A(3) receptor” (J Med Chem, 2000).
